The target of assay [1] is T1, Focal adhesion kinase 1 (Homo sapiens, UniProt Q05397). The assay is described as follows: Inhibition of FAK (unknown origin).
Target sequence in this assay (Q05397 whole entry): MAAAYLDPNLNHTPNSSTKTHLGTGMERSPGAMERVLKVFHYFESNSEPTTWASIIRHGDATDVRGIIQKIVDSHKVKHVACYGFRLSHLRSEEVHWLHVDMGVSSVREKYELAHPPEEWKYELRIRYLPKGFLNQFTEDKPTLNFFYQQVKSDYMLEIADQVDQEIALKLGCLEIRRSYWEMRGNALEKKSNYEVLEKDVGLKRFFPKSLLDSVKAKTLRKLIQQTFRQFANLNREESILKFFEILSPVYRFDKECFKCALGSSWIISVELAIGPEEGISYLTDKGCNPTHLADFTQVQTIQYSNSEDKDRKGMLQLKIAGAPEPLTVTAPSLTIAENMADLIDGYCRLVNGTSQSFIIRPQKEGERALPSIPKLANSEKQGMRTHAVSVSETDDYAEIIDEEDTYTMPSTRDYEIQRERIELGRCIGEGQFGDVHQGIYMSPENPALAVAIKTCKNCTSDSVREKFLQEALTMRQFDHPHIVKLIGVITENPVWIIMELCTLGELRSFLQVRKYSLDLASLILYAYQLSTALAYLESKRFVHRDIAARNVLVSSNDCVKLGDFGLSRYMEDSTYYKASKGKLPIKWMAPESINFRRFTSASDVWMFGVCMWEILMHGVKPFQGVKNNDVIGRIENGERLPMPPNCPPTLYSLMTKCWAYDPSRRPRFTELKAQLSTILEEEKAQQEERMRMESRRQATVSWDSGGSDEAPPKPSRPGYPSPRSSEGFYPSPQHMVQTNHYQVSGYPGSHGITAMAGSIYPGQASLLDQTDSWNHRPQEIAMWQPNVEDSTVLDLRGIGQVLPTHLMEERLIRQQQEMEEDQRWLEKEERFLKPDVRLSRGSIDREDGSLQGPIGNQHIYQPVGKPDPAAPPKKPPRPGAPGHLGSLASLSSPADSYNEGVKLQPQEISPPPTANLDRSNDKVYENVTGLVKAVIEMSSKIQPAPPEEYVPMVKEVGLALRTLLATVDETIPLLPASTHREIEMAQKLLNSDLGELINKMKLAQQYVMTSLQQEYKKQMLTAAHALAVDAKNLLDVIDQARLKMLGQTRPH
Assay [2] concerns the target T1, Focal adhesion kinase 1. The assay is described as follows: Inhibition of human FAK phosphorylation in human HepG2 cells at 4 uM by Western blot analysis. Format: cell-based. A digest of the protocol: (§1)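 HepG2 cells treated, with DMSO as negative control (4 μM stated for p-FAK). Western blot for phospho-FAK, -PI3K, -Akt, -JNK and -STAT3 with GAPDH as loading control. Each phospho band is quantified by densitometry relative to its total protein. Means ± SEM of three experiments, with significance vs DMSO.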
Target sequence in this assay (Q05397 2-1052 limits assumed): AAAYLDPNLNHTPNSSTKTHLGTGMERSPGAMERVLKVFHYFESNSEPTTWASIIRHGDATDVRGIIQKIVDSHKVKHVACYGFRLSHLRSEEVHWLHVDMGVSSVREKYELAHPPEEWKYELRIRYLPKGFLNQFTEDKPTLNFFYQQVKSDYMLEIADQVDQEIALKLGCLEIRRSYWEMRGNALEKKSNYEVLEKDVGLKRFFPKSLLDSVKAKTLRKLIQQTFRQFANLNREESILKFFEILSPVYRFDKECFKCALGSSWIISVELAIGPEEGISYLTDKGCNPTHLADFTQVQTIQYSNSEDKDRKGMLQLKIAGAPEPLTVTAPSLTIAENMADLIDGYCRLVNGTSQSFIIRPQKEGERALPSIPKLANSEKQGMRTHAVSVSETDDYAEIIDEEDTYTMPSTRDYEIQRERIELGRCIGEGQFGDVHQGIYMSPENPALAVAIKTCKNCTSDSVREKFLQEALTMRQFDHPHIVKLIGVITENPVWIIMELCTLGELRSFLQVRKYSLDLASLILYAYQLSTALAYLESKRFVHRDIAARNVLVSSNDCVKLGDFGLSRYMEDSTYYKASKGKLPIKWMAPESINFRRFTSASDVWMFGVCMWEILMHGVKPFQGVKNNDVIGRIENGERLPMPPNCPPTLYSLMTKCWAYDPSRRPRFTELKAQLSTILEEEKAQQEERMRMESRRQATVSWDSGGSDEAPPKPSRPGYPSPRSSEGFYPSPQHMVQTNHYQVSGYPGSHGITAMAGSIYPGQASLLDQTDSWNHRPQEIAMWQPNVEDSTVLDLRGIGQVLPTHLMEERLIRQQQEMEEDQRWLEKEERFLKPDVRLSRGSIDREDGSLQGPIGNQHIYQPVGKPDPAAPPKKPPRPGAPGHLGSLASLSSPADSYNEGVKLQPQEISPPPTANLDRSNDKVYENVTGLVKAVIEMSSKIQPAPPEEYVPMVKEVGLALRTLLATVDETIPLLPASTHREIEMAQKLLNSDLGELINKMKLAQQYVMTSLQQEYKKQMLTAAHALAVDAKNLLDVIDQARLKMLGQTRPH
(Immunoblotting shows a protein as a band on a membrane.)

Assay [3] deals with HepG2. The assay is described as follows: Antiproliferative activity against human HepG2 cells assessed as growth inhibition. Format: functional, cell-based.
Another assay deals with Hep 3B2. The assay is described as follows: Antiproliferative activity against human Hep3B cells assessed as growth inhibition. The assay is classed as functional, cell-based.
In assay [4] the test system is HepG2. The assay is described as follows: Inhibition of PI3K in human HepG2 cells assessed as reduction in PI3K phosphorylation by Westernblot analysis. Format: cell-based. A digest of the protocol:
as §1

Assay [5] has as its target RAC-alpha serine/threonine-protein kinase (Homo sapiens) (UniProt P31749). The assay is described as follows: Inhibition of Akt in human HepG2 cells assessed as reduction in Akt phosphorylation by Westernblot analysis. Format: cell-based. Put shortly: as §1
The target in assay [6] is c-Jun N-terminal kinase, JNK (Homo sapiens) (UniProt P45983+P53779+P45984). The assay is described as follows: Inhibition of JNK in human HepG2 cells assessed as reduction in JNK phosphorylation by Westernblot analysis. The assay is classed as cell-based. Put shortly:
as §1

The target in assay [7] is Signal transducer and activator of transcription 3 (Homo sapiens) (UniProt P40763). The assay is described as follows: Inhibition of STAT3 in human HepG2 cells assessed as reduction in STAT3 phosphorylation by Westernblot analysis. The assay is classed as cell-based. Put shortly: as §1
Assay [8] relates to HepG2. The assay is described as follows: Induction of cell cycle arrest in human HepG2 assessed as accumulation of cells at S phase at 3.78 uM incubated for 24 hrs by Flow cytometric analysis. The assay is classed as functional. On the technique in general: A flow cytometer gives signals particle by particle.
The test system of assay [9] is HepG2. The assay is described as follows: Induction of apoptosis in human HepG2 cells assessed as early apoptotic cells after 24 hrs by Annexin V/propidium iodide staining based assay (reference value: 0.33%). The assay is classed as functional.
The test system of assay [10] is HepG2. The assay is described as follows: Induction of apoptosis in human HepG2 cells assessed as late apoptotic cells after 24 hrs by Annexin V/propidium iodide staining based assay (reference value: 0.09%). The assay is classed as functional.
The test system of assay [11] is HepG2. The assay is described as follows: Induction of apoptosis in human HepG2 cells assessed as necrotic cells after 24 hrs by Annexin V/propidium iodide staining based assay (reference value: 0.79%). Format: functional.
Assay [12] deals with HepG2. The assay is described as follows: Induction of cell cycle arrest in human HepG2 assessed as accumulation of cells at sub G1 phase at 3.78 uM incubated for 24 hrs by Flow cytometric analysis.

Activity calls are given as the source filed them. The rule behind the calls is not given here.

Drawing on ChEMBL document CHEMBL4819057, “Discovery of antiproliferative and anti-FAK inhibitory activity of 1,2,4-triazole derivatives containing acetamido carboxylic acid skeleton” (Bioorg Med Chem Lett, 2021), this text covers IC50, inhibition and Activity for 5 compounds.

RAC-alpha serine/threonine-protein kinase (Homo sapiens), sequence (P31749 whole entry): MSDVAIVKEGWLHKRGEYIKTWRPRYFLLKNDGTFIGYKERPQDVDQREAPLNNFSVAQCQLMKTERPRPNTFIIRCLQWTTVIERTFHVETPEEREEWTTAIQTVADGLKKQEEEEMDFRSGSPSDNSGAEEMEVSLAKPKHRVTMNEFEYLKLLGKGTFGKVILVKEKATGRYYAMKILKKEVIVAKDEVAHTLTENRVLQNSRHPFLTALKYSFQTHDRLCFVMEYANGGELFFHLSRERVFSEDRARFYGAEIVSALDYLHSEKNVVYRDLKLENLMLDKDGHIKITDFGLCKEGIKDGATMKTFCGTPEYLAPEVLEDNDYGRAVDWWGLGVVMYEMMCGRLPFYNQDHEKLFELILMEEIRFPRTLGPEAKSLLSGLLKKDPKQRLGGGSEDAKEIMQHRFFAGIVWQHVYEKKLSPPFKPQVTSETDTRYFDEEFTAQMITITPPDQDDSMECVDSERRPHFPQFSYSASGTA
Signal transducer and activator of transcription 3 (Homo sapiens), sequence (P40763 whole entry): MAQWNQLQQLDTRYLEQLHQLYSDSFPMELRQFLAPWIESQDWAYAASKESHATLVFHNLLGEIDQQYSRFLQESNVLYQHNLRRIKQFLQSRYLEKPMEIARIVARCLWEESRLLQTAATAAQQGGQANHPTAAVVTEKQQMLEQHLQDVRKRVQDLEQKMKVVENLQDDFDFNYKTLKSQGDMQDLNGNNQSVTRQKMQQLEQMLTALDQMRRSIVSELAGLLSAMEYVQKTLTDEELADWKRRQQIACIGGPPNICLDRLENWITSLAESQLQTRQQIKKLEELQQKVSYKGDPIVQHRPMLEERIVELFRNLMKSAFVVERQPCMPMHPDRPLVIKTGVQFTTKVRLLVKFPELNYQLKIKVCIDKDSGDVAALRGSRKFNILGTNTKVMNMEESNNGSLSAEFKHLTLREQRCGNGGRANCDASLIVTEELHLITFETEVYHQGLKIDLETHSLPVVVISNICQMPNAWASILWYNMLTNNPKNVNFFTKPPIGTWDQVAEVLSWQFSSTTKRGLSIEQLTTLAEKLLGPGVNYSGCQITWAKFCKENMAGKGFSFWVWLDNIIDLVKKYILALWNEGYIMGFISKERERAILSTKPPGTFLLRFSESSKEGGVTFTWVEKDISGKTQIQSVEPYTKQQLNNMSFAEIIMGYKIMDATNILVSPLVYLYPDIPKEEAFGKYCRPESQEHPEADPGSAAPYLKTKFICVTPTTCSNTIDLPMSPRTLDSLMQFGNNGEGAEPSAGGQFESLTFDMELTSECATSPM

For orientation: IC50 means the point on the concentration scale where inhibition reaches its midpoint. As for `O=C(CSc1nnc(-c2ccncc2)n1-c1ccccc1)Nc1ccc(C(=O)O)cc1`, the figures for the IC50 on Focal adhesion kinase 1 [1], with HepG2 [3] and in the assay with Hep 3B2 were 0.0181 µM, 3.78 µM and 4.83 µM, respectively. The inhibition result (on Focal adhesion kinase 1 [2]; in the assay on HepG2 [4]; in assay [5]; in [6]; in [7]) was “Active” throughout. Further, the Activity is 54.11% in the assay with HepG2 [8]; 5.31% with HepG2 [9]; 23.71% in the assay with HepG2 [10]; 12.59% in the assay on HepG2 [11]; 41.61% in the assay on HepG2 [12].
`C=CCn1c(SCC(=O)Nc2ccc(C(=O)O)cc2)nnc1-c1ccncc1`: the IC50 against Focal adhesion kinase 1 [1] was 0.0364 µM; with HepG2 [3], 4.72 µM; with Hep 3B2, 2.88 µM. For the same compound, the inhibition result (at Focal adhesion kinase 1 [2]; in the assay with HepG2 [4]; in assay [5]; in assay [6]; in assay [7]) was “Active” each time.
For the compound `COc1cccc2c1C(=O)c1c(O)c3c(c(O)c1C2=O)C[C@@](O)(C(=O)CO)C[C@@H]3O[C@H]1C[C@H](N)[C@H](O)[C@H](C)O1` [DOXORUBICIN], the IC50 was 1.99 µM in the assay with HepG2 [3] and 7.21 µM with Hep 3B2.
Taken in the same sequence, the figures for `Cn1c(SCC(=O)Nc2ccc(C(=O)O)cc2)nnc1-c1ccncc1` were 8.83 µM and 3.87 µM.
For the compound `CCn1c(SCC(=O)Nc2ccc(C(=O)O)cc2)nnc1-c1ccncc1`, the IC50 in the assay with HepG2 [3] is 41 µM; with Hep 3B2, 17.9 µM.
